Measurements as given in ChEMBL document CHEMBL3864129, “Polybrominated Diphenyl Ethers: Structure Determination and Trends in Antibacterial Activity” (J Nat Prod, 2016).
Values after ≈ are worked out from the molar mass of the structure shown.

Tests used:
Pseudomonas aeruginosa = test: Antimicrobial activity against Pseudomonas aeruginosa ATCC 27853 by CLSI M07-A9 method; type: functional
Summary of the method: (§1)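 Laboratory strains tested following CLSI guidelines. Each compound was run in duplicate in at least two independent experiments, and the MIC was recorded.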

Enterococcus faecium [1] = test: Antimicrobial activity against Enterococcus […] ATCC 51299 by CLSI M07-A9 method; type: functional; summary of the method: as §1
Staphylococcus aureus [2] = test: Antimicrobial activity against Staphylococcus aureus ATCC 43300 by CLSI M07-A9 method; type: functional; summary of the method: as §1
[3] = Cytotoxicity against human HCT116 cells assessed as decrease in cell viability after 24 hrs by MTT assay; type: toxicity, cell-based, HCT-116
Staphylococcus aureus [4] = test: Antimicrobial activity against Staphylococcus aureus ATCC 29213 by CLSI M07-A9 method; type: functional; summary of the method: as §1
Enterococcus faecium [5] = test: Antimicrobial activity against Enterococcus […] ATCC 29212 by CLSI M07-A9 method; type: functional; summary of the method: as §1
[6] = Cytotoxicity against African green monkey BSC1 cells assessed as decrease in cell viability after 24 hrs by MTT assay; type: toxicity, cell-based, Chlorocebus aethiops, BSC-1; conditions: for IC50: bsc-1; for IC50 at 24 h: African green monkey (Chlorocebus aethiops), BSC1 cells
Candida albicans = test: Antimicrobial activity against Candida albicans ATCC 28517 by CLSI M07-A9 method; type: functional; summary of the method: as §1
Escherichia coli = test: Antimicrobial activity against Escherichia coli ATCC 25922 by CLSI M07-A9 method; type: functional; summary of the method: as §1

| Compound | MIC (Pseudomonas aeruginosa) | MIC (Enterococcus faecium [1]) | MIC (Staphylococcus aureus [2]) | MNTC at 24 h [3] | MIC (Staphylococcus aureus [4]) | MIC (Enterococcus faecium [5]) | IC50 [6] | MIC (Candida albicans) | MIC (Escherichia coli) | IC50 at 24 h [6] | Activity (Escherichia coli) |
| --- | --- | --- | --- | --- | --- | --- | --- | --- | --- | --- | --- |
| Oc1c(Br)cc(Br)cc1Oc1c(Br)cc(Br)c(Br)c1O | > 50 µg/mL | 0.78 µg/mL (≈ 1.31 µM) | 0.16 µg/mL (≈ 0.268 µM) | 50 µg/mL | 0.78 µg/mL (≈ 1.31 µM) | 1.6 µg/mL (≈ 2.68 µM) | > 50 µg/mL | > 50 µg/mL | – | – | – |
| Oc1cc(Br)cc(Br)c1O | > 50 µg/mL | 25 µg/mL (≈ 93.3 µM) | > 50 µg/mL | 50 µg/mL | 100 µg/mL (≈ 373 µM) | 12.5 µg/mL (≈ 46.7 µM) | > 50 µg/mL | > 50 µg/mL | > 100 µg/mL | – | – |
| Oc1c(Br)c(Br)c(Br)c(Br)c1Oc1ccc(Br)cc1Br | – | 33 µg/mL (≈ 50 µM) | 0.8 µg/mL (≈ 1.21 µM) | – | 1.6 µg/mL (≈ 2.43 µM) | 33 µg/mL (≈ 50 µM) | 29 µg/mL (≈ 44 µM) | – | > 100 µg/mL | – | – |
| COc1cc(Br)c(Br)c(Br)c1Oc1cc(Br)cc(Br)c1OC | > 50 µg/mL | > 50 µg/mL | > 50 µg/mL | 50 µg/mL | > 50 µg/mL | > 50 µg/mL | > 50 µg/mL | > 50 µg/mL | > 50 µg/mL | – | – |
| Oc1cc(Br)cc(Br)c1Oc1cc(Br)cc(Br)c1O | > 50 µg/mL | 1.6 µg/mL (≈ 3.09 µM) | 1.25 µg/mL (≈ 2.41 µM) | 50 µg/mL | 1.6 µg/mL (≈ 3.09 µM) | 3.1 µg/mL (≈ 5.99 µM) | > 50 µg/mL | > 50 µg/mL | – | – | – |
| GENTAMICIN | 1 µg/mL | – | – | – | – | – | – | – | – | – | – |
| Oc1c(Br)cc(Br)cc1Oc1ccc(Br)cc1Br | – | 0.8 µg/mL (≈ 1.59 µM) | 0.19 µg/mL (≈ 0.379 µM) | – | 0.78 µg/mL (≈ 1.55 µM) | 0.8 µg/mL (≈ 1.59 µM) | 32 µg/mL (≈ 63.8 µM) | – | > 100 µg/mL | – | – |
| COc1c(Br)cc(Br)cc1Oc1ccc(Br)cc1Br | – | 11 µg/mL (≈ 21.3 µM) | 0.4 µg/mL (≈ 0.775 µM) | – | 3.7 µg/mL (≈ 7.17 µM) | 11 µg/mL (≈ 21.3 µM) | 35 µg/mL (≈ 67.9 µM) | – | > 100 µg/mL | – | – |
| COc1c(Br)cc(Br)cc1Oc1c(Br)cc(Br)c(Br)c1OC | > 50 µg/mL | – | > 50 µg/mL | 50 µg/mL | > 50 µg/mL | – | > 50 µg/mL | > 50 µg/mL | > 50 µg/mL | – | – |
| C[C@@H]1[C@H](O)[C@@H](C)/C=C/C=C/C=C/C=C/C=C/C=C/C=C/[C@H](O[C@@H]2O[C@H](C)[C@@H](O)[C@H](N)[C@@H]2O)C[C@@H]2O[C@](O)(C[C@@H](O)C[C@@H](O)[C@H](O)CC[C@@H](O)C[C@@H](O)CC(=O)O[C@H]1C)C[C@H](O)[C@H]2C(=O)O [AMPHOTERICIN B] | – | – | – | – | – | – | – | < 7.8 µg/mL | – | – | – |
| Oc1cc(Br)c(Br)c(Br)c1Oc1cc(Br)cc(Br)c1O | – | 0.39 µg/mL (≈ 0.654 µM) | 0.078 µg/mL (≈ 0.131 µM) | 50 µg/mL | 0.31 µg/mL (≈ 0.52 µM) | 0.39 µg/mL (≈ 0.654 µM) | > 50 µg/mL | > 50 µg/mL | 25 µg/mL (≈ 41.9 µM) | – | – |
| Oc1cc(Br)c(Br)cc1Oc1ccc(Br)cc1Br | – | 0.4 µg/mL (≈ 0.797 µM) | 0.015 µg/mL (≈ 0.0299 µM) | – | 0.14 µg/mL (≈ 0.279 µM) | 0.4 µg/mL (≈ 0.797 µM) | 8.8 µg/mL (≈ 17.5 µM) | – | 12.5 µg/mL (≈ 24.9 µM) | – | – |
| COc1c(Br)cc(Br)cc1Oc1cc(Br)c(Br)c(Br)c1OC | > 50 µg/mL | > 50 µg/mL | > 50 µg/mL | 50 µg/mL | > 50 µg/mL | > 50 µg/mL | – | > 50 µg/mL | > 50 µg/mL | > 50 µg/mL | – |
| Cc1onc(-c2ccccc2)c1C(=O)N[C@@H]1C(=O)N2[C@@H]1SC(C)(C)[C@@H]2C(=O)O [OXACILLIN] | – | 32 µg/mL (≈ 79.7 µM) | > 32 µg/mL | – | 0.13 µg/mL (≈ 0.324 µM) | – | – | – | – | – | – |
| COc1c(Br)c(Br)c(O)c(Oc2cc(Br)cc(Br)c2O)c1Br | > 50 µg/mL | 1.56 µg/mL (≈ 2.49 µM) | 0.39 µg/mL (≈ 0.622 µM) | 50 µg/mL | 0.78 µg/mL (≈ 1.24 µM) | 3.1 µg/mL (≈ 4.95 µM) | > 50 µg/mL | > 50 µg/mL | > 50 µg/mL | – | – |
| Oc1ccccc1Oc1ccccc1O | – | > 50 µg/mL | 50 µg/mL (≈ 247 µM) | – | 50 µg/mL (≈ 247 µM) | > 50 µg/mL | – | – | – | – | Non-Toxic |
| Oc1c(Oc2ccc(Br)cc2Br)cc(Br)c(Br)c1Br | – | 1.2 µg/mL (≈ 2.07 µM) | 0.4 µg/mL (≈ 0.689 µM) | – | 3.7 µg/mL (≈ 6.37 µM) | 1.2 µg/mL (≈ 2.07 µM) | 15 µg/mL (≈ 25.8 µM) | – | > 100 µg/mL | – | – |
| COc1c(Br)cc(Br)cc1Oc1c(Br)c(OC)c(Br)c(Br)c1OC | > 50 µg/mL | 13 µg/mL (≈ 19.9 µM) | 3.1 µg/mL (≈ 4.73 µM) | 50 µg/mL | 3.1 µg/mL (≈ 4.73 µM) | 13 µg/mL (≈ 19.9 µM) | > 50 µg/mL | > 50 µg/mL | > 50 µg/mL | – | – |
| Oc1cc(Br)cc(Br)c1Oc1ccc(Br)cc1Br | > 50 µg/mL | 1.2 µg/mL (≈ 2.39 µM) | 0.08 µg/mL (≈ 0.159 µM) | – | 0.042 µg/mL (≈ 0.0837 µM) | 1.2 µg/mL (≈ 2.39 µM) | 7 µg/mL (≈ 13.9 µM) | > 50 µg/mL | 3.1 µg/mL (≈ 6.18 µM) | – | – |
| Oc1c(Br)cc(Br)cc1Oc1cc(Br)c(Br)c(Br)c1O | – | 0.78 µg/mL (≈ 1.31 µM) | 0.16 µg/mL (≈ 0.268 µM) | 50 µg/mL | 0.31 µg/mL (≈ 0.52 µM) | 1.6 µg/mL (≈ 2.68 µM) | > 50 µg/mL | > 50 µg/mL | – | – | – |
| Oc1c(Br)cc(Br)cc1Oc1c(O)c(Br)c(Br)c(Br)c1Br | – | 0.39 µg/mL (≈ 0.577 µM) | 0.16 µg/mL (≈ 0.237 µM) | 50 µg/mL | 0.39 µg/mL (≈ 0.577 µM) | 0.78 µg/mL (≈ 1.15 µM) | > 50 µg/mL | – | – | – | – |
| Oc1c(Br)cc(Br)cc1Oc1c(O)c(Br)cc(Br)c1Br | > 50 µg/mL | 3.1 µg/mL (≈ 5.2 µM) | 0.31 µg/mL (≈ 0.52 µM) | 50 µg/mL | 1.6 µg/mL (≈ 2.68 µM) | 3.1 µg/mL (≈ 5.2 µM) | > 50 µg/mL | > 50 µg/mL | 100 µg/mL (≈ 168 µM) | – | – |
| COc1c(Br)cc(Br)cc1Oc1c(Br)c(Br)cc(Br)c1OC | > 50 µg/mL | > 50 µg/mL | > 50 µg/mL | 50 µg/mL | > 50 µg/mL | 50 µg/mL (≈ 80 µM) | – | > 50 µg/mL | > 50 µg/mL | > 50 µg/mL | – |
